ChEMBL document CHEMBL1129630, “Synthesis and structure-activity relationships of retinoid X receptor selective diaryl sulfide analogs of retinoic acid” (J Med Chem, 1996)

Legend:
[1] = target: T1, Retinoic acid receptor gamma (Homo sapiens, UniProt P13631); experiment: Transcriptional activation of Retinoic acid receptor RAR gamma;NA=not active; parameters: species or system Cercopithecidae
T1 sequence (P13631 whole entry): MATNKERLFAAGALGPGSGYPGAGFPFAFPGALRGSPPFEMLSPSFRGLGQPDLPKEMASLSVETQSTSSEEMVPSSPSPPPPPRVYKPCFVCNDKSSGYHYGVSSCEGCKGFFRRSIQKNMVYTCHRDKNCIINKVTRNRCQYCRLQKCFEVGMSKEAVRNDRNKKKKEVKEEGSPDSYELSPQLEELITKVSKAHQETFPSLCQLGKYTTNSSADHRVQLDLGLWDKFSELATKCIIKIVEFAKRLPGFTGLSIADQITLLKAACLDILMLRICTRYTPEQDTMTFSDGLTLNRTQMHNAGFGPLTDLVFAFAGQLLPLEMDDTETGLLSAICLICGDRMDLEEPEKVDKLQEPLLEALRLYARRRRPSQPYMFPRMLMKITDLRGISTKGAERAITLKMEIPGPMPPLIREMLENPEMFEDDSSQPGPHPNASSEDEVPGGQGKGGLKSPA
How it was run: (§1)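 CV-1 cells transiently cotransfected with the receptor construct and a reporter gene, with induced transcription measured. Activity is normalized to all-trans RA. EC50 is the concentration giving 50% of maximal observed response, from a single experiment in triplicate.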

[2] = target: T2, Retinoic acid receptor RXR-beta (Mus musculus, UniProt P28704); experiment: Dissociation constant for binding to Retinoid X receptor beta
T2 sequence (P28704 whole entry): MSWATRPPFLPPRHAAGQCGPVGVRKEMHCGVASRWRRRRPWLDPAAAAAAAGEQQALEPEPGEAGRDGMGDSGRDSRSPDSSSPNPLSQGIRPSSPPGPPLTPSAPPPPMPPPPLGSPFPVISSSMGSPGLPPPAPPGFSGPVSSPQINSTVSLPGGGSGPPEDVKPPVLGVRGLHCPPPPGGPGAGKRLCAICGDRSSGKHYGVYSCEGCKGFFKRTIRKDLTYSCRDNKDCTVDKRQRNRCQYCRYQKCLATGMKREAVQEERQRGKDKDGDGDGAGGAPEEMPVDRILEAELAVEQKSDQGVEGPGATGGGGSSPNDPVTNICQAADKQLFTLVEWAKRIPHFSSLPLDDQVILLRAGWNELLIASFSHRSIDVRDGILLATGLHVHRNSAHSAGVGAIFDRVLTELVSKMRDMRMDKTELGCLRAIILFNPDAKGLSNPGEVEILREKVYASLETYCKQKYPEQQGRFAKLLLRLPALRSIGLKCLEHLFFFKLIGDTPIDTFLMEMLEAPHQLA
How it was run: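 Competitive binding assay measuring displacement at the RXRβ receptor subtype.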

[3] = target: T3, Retinoic acid receptor beta (Mus musculus, UniProt P22605); experiment: Dissociation constant for binding to Retinoic acid receptor beta;NA=not active
T3 sequence (P22605 whole entry): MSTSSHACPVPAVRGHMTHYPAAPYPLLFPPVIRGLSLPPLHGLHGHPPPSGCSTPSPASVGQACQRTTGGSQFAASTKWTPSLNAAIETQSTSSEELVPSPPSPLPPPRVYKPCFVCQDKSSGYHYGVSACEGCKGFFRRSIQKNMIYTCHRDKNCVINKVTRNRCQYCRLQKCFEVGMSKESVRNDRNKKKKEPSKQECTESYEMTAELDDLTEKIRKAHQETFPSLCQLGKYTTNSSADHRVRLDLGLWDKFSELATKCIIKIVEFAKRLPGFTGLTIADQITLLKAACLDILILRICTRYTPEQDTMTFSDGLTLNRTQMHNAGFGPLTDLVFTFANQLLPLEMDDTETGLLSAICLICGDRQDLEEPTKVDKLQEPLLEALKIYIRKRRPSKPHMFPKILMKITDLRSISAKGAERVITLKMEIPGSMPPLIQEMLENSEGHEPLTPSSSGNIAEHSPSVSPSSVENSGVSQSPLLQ
How it was run: (§2)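 Competitive binding assays against each receptor subtype, with Kd values taken from competition.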

Mus musculus = species: Mus musculus; experiment: Inhibition of Chondrogenesis in day 11 embryonic limb bud cells; conditions: 264 h
HL-60 = experiment: Induction of transglutaminase (TGase) activity in HL-60 cells; conditions: Homo sapiens
[4] = target: T4, Retinoic acid receptor alpha (Mus musculus, UniProt P11416); experiment: Dissociation constant for binding to Retinoic acid receptor alpha;NA=not active; how it was run: as §2
T4 sequence (P11416 whole entry): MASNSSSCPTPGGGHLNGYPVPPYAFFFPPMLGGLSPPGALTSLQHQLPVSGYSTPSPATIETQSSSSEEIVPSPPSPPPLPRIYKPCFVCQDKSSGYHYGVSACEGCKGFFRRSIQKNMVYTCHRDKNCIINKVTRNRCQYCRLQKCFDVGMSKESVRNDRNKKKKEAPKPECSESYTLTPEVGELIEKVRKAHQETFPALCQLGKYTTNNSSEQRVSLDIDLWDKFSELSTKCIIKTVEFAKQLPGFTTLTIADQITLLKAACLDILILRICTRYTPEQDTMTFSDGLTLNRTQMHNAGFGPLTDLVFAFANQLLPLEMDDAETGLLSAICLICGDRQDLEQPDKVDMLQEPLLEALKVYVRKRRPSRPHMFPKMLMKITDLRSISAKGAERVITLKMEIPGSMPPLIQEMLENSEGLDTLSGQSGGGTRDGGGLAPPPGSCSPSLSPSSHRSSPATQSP

[5] = target: T5, Retinoic acid receptor RXR-beta (Homo sapiens, UniProt P28702); experiment: Transcriptional activation of Retinoid X receptor RXR beta; parameters: species or system Cercopithecidae
T5 sequence (P28702 whole entry): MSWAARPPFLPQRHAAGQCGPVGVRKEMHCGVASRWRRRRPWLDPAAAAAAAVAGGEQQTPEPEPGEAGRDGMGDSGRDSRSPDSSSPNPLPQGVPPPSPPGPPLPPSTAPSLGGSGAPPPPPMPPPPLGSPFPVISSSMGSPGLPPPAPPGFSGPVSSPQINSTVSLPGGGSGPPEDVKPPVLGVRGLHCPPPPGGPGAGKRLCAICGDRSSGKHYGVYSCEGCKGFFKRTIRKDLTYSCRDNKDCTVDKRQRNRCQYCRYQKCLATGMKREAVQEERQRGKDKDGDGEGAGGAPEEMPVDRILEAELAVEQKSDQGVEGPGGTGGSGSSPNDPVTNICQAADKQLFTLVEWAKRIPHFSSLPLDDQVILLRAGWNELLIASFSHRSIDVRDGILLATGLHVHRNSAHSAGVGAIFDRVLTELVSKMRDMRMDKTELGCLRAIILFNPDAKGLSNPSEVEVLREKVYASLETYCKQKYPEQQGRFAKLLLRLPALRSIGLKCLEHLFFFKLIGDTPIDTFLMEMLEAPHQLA
How it was run: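 CV-1 cells transiently cotransfected with the receptor construct and a reporter gene, with induced transcription measured. Activity is normalized to all-trans RA.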

[6] = target: T3, Retinoic acid receptor beta; experiment: Dissociation constant for binding to Retinoic acid receptor beta; how it was run: as §2
[7] = target: T4, Retinoic acid receptor alpha; experiment: Dissociation constant for binding to Retinoic acid receptor alpha; type: single protein; how it was run: as §2
[8] = target: T1, Retinoic acid receptor gamma; experiment: Transcriptional activation of Retinoic acid receptor RAR gamma; parameters: species or system Cercopithecidae; how it was run: as §1

Compound	EC50 [1]	Kd [2]	Kd [3]	IC50 (Mus musculus)	EC50 (HL-60)	Kd [4]	EC50 [5]	Kd [6]	Kd [7]	EC50 [8]
Cc1cc2c(cc1Sc1ccc(C(=O)O)cn1)C(C)(C)CCC2(C)C	Not Active	0.087 µM	Not Active	1 µM	0.1 µM	Not Active	–	–	–	–
Cc1cc2c(cc1Sc1ccc(C(=O)O)cc1)C(C)(C)CCC2(C)C	–	–	–	0.91 µM	0.2 µM	–	0.3 µM	> 10 µM	> 10 µM	Not Active
Cc1cc2c(cc1S(=O)(=O)c1ccc(C(=O)O)cc1)C(C)(C)CCC2(C)C	Not Active	–	–	–	–	–	–	> 10 µM	> 10 µM	–
Cc1cc2c(cc1[S+]([O-])c1ccc(C(=O)O)cc1)C(C)(C)CCC2(C)C (centres undefined)	Not Active	> 10 µM	–	–	–	–	3 µM	> 10 µM	> 10 µM	–
Cc1cc2c(cc1Sc1ncc(C(=O)O)s1)C(C)(C)CCC2(C)C	Not Active	1 µM	–	–	–	–	1.3 µM	1 µM	1 µM	–
CC1(C)CCC(C)(C)c2cc(Sc3ccc(C(=O)O)cc3)ccc21	–	3.09 µM	–	–	–	–	–	4.24 µM	4.08 µM	0.34 µM
